Measured values from PMC2652250 (Biochemistry, 2008).
Values joined by “and” are separate entries in the source; they are usually repeats but may differ in a detail not shown here. Equal values may be shown once.

Legend:
[1] = target: cNTnC(C35S/C84S)·Ca^2+·cTnI144−163 (Homo sapiens, UniProt P19429+P63316, C35S/C84S); format: binding; conditions: for drug-induced backbone amide chemical shift changes: 1.0 mM cNTnC(C35S/C84S), […] cTnI144−163, Figure 6; for Kd: global fit of HSQC chemical shift changes, pH 6.7, 30 °C; for chemical shift changes on titration (in words): 100 mM stock added to the NMR sample
[2] = Solubility and precipitation in aqueous solution / NMR samples during titration
[3] = target: cNTnC(C35S/C84S)·Ca^2+·cTnI147−163 (Homo sapiens, UniProt P19429+P63316, C35S/C84S); format: binding; conditions: for chemical shift changes on titration (in words): 100 mM stock added to the NMR sample
[4] = target: cTnC·3Ca^2+·cTnI34−71·cTnI128−163; conditions: cited from earlier work
[5] = target: sTnC·4Ca^2+·sTnI1−182·sTnT156−262; conditions: cited from earlier work
[6] = target: cTnC·3Ca^2+·cTnI32−79·cTnI128−180; conditions: cited from earlier work
[7] = target: cTnI144−163 (Homo sapiens, UniProt P19429); test: 1D 1H NMR titration of levosimendan into free cTnI144−163 peptide; format: binding; conditions: data not shown
[8] = test system: skinned muscle fibers; conditions: cited from earlier work
[9] = test system: perfused hearts; conditions: cited from earlier work
[10] = target: cTnI147−163 (Homo sapiens, UniProt P19429); test: 1D 1H NMR titration of levosimendan into free cTnI147−163 peptide; format: binding; conditions: data not shown
Method in brief: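 Test compound stocks were made fresh in DMSO-d6 for every titration and shielded from light; concentrations were determined gravimetrically. […] 1D 1H spectra were recorded at 500 MHz.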

[11] = test system: cNTnC(WT)·Ca^2+; conditions: WT isoform; cited from earlier work
[12] = target: cNTnC(C35S/C84S)·Ca^2+ (Homo sapiens, UniProt P63316, C35S/C84S); test: 2D 1H-15N HSQC NMR titration of cNTnC; format: binding

Sequence of cNTnC(C35S/C84S)·Ca^2+·cTnI144−163 (P19429 145-164, other chains not shown): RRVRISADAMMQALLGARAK

CC1CC(=O)NN=C1c1ccc(N)cc1 (stereo not drawn) [AMDP, 6-(4-aminophenyl)-5-methyl-4,5-dihydro-3(2H)-pyridazinone]
drug-induced backbone amide chemical shift changes [1]: ≤ 20 Hz
Kd [1]: 1.5 mM and ~1.5 mM
solubility in aqueous solution (in words) [2]: highly soluble in aqueous solution
Kd [3]: 6.5 mM

CC1CC(=O)NN=C1c1ccc(-n2ccnc2)cc1 (stereo not drawn) [CI-930, 4,5-dihydro-6-[4-(1-imidazol-1-yl)phenyl]-5-methyl-4,5-dihydro-3(2H)-pyridazinone]
drug-induced backbone amide chemical shift changes [1]: ≤ 20 Hz
Kd [1]: 2.65 mM
Kd [3]: 11 mM

CC1CC(=O)NN=C1c1ccc(Cl)cc1 (stereo not drawn) [CMDP, 6-(4-chlorophenyl)-5-methyl-4,5-dihydro-3(2H)-pyridazinone]
drug-induced backbone amide chemical shift changes [1]: ≤ 60 Hz

COc1ccc(C2=NNC(=O)CC2)cc1 [MPDP, 6-(4-methoxyphenyl)-4,5-dihydro-3(2H)-pyridazinone]
chemical shift changes on titration (in words) [1]: No chemical shift changes were observed
chemical shift changes on titration (in words) [3]: No chemical shift changes were observed

NCCCCCCNS(=O)(=O)c1cccc2c(Cl)cccc12 [W7, N-(6-aminohexyl)-5-chloro-1-naphthalenesulfonamide]
Kd [4]: ~500 µM

CC(C)(C)CC(C)(C)c1ccc(OCCOCCOCCOCCO)cc1 [anapoe, 2-[2-(2-{2-[4-(1,1,3,3-tetramethylbutyl)phenoxy]ethoxy}ethoxy)ethoxy]ethanol]
Kd [5]: ~640 µM

O=C1CCC(c2ccc(-n3ccnc3)cc2)=NN1 [imazodan, 4,5-dihydro-6-[4-(1-imidazol-1-yl)phenyl]-3(2H)-pyridazinone]
chemical shift changes on titration (in words) [1]: No chemical shift changes were observed
chemical shift changes on titration (in words) [3]: No chemical shift changes were observed

C[C@@H]1CC(=O)NN=C1c1ccc(NN=C(C#N)C#N)cc1 [levosimendan, (−)-[4-(1,4,5,6-tetrahydro-4-methyl-6-oxo-3-pyridazinyl)phenyl]hydrozonopropanedinitrile]
Kd [6]: ≥ 200 µM
chemical shift change of the peptide in the presence of drug (in words) [7]: no chemical shift change
concentration of maximal effect [8]: 10 µM
solubility in aqueous solution (in words) [2]: insoluble in aqueous solution
lowest concentration with multiple effects [9]: 0.3 µM
chemical shift change of the peptide in the presence of drug (in words) [10]: no chemical shift change

Ac-RISADAMMQALLGARAK-NH2 [cTnI147−163]
stoichiometry of binding [11]: 1/1
solubility in aqueous solution (in words) [2]: highly soluble in aqueous solution
stoichiometry of binding ([12]; C35S/C84S isoform): 1/1
equiv of peptide required to saturate the protein ([12]; solid peptide added, pH 6.7): 3−3.5 equiv
